Test system: human non-small-cell lung cancer cells (A549)
Assay: In vitro cytotoxicity
Assay type: cell-based
Conditions: not given
Method in brief: (§1)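 Cells grown in DMEM with 10% FBS, penicillin/streptomycin, L-glutamine and 1 mM sodium pyruvate at 37 °C, 5% CO2. Seeded at 3 × 10^3 cells/well for 24 h, then exposed 72 h to test compound at 6.25, 12.5, 25, 50 and 100 μM; 5-FU as positive control. MTT 0.5 mg mL−1 for 3 h at 37 °C; formazan dissolved in DMSO, read at A570. Untreated cells set as 100% viability; IC50 given as mean ±SD, n = 3.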

| SMILES | Cytotoxic activity against A549 cells (in words) |
| --- | --- |
| COc1ccc(/C=C/c2nc3ccc(Br)cc3nc2/C=C/c2ccc(OC)cc2)cc1 [Compound 4l, 6-Bromo-2,3-bis[(E)-4-methoxystyryl]quinoxaline] | exhibited cytotoxic activities |
| Clc1cccc(/C=C/c2nc3ccc(Br)cc3nc2/C=C/c2cccc(Cl)c2)c1 [Compound 4g, 6-Bromo-2,3-bis[(E)-3-chlorostyryl]quinoxaline] | exhibited cytotoxic activities |
| COc1ccccc1/C=C/c1nc2ccc(Br)cc2nc1/C=C/c1ccccc1OC [Compound 4e, 6-Bromo-2,3-bis[(E)-2-methoxystyryl]quinoxaline] | exhibited cytotoxic activities |
| Brc1ccc2nc(/C=C/c3ccco3)c(/C=C/c3ccco3)nc2c1 [Compound 4a, 6-Bromo-2,3-bis[(E)-2-(furan-2-yl)vinyl]quinoxaline] | exhibited cytotoxic activities |
| O=[N+]([O-])c1ccc2nc(/C=C/c3cccc(Cl)c3)c(/C=C/c3cccc(Cl)c3)nc2c1 [Compound 5g, 2,3-Bis[(E)-3-chlorostyryl]-6-nitroquinoxaline] | exhibited cytotoxic activities |
| Brc1ccc2nc(/C=C/c3cccs3)c(/C=C/c3cccs3)nc2c1 [Compound 4b, 6-Bromo-2,3-bis[(E)-2-(thiophen-2-yl)vinyl]quinoxaline] | exhibited cytotoxic activities |

Test system: Hs68 (human foreskin fibroblast) cells
Assay: In vitro cytotoxicity
Assay type: cell-based
Conditions: Hs68, read-out: IC50 (concentration necessary for 50% inhibition), Hs68 cells
Method in brief: as §1

| SMILES | IC50 |
| --- | --- |
| O=c1[nH]cc(F)c(=O)[nH]1 [5-FU, 5-Fluorouracil] | 3.08 ± 0.4 µM |

Test system: not listed separately
Assay: Solubility observation
Assay type: physicochemical
Conditions: compounds with two nitro groups

| SMILES | Solubility (in words) |
| --- | --- |
| O=[N+]([O-])c1ccc(/C=C/c2nc3ccc([N+](=O)[O-])cc3nc2/C=C/c2ccc([N+](=O)[O-])cc2)cc1 [Compound 5k, 6-Nitro-2,3-bis[(E)-4-nitrostyryl]quinoxaline] | reduced the solubility |
| O=[N+]([O-])c1cccc(/C=C/c2nc3ccc(Br)cc3nc2/C=C/c2cccc([N+](=O)[O-])c2)c1 [Compound 4f, 6-Bromo-2,3-bis[(E)-3-nitrostyryl]quinoxaline] | reduced the solubility |
| O=[N+]([O-])c1cccc(/C=C/c2nc3ccc([N+](=O)[O-])cc3nc2/C=C/c2cccc([N+](=O)[O-])c2)c1 [Compound 5f, 6-Nitro-2,3-bis[(E)-3-nitrostyryl]quinoxaline] | reduced the solubility |
| O=[N+]([O-])c1ccc(/C=C/c2nc3ccc(Br)cc3nc2/C=C/c2ccc([N+](=O)[O-])cc2)cc1 [Compound 4k, 6-Bromo-2,3-bis[(E)-4-nitrostyryl]quinoxaline] | reduced the solubility |
